APOBEC3G inh = APOBEC3G (human) deaminase inhibition | Q9HC16 | recombinant A3G, ssDNA deamination FAM/TAMRA fluorescence | inhibition, % at 20 µM | 330,000 compounds, 0.28% hits | AID 493012;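 active means inhibition of at least 40% at 20 µM, with no more than 30% in the related APOBEC3A deaminase screen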;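 further: plate controls were DMSO wells with A3G for no effect and wells lacking A3G enzyme for full effect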
Target sequence (Q9HC16 whole entry, looked up): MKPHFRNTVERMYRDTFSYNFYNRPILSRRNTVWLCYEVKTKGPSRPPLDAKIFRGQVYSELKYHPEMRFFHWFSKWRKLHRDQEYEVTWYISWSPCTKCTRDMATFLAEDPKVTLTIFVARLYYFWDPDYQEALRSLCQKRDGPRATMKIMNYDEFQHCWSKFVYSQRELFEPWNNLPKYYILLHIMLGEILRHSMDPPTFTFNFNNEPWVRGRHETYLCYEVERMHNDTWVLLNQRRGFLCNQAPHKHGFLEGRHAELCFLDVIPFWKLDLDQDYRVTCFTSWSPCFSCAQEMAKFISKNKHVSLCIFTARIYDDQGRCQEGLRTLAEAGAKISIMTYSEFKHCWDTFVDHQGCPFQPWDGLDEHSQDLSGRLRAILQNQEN
hiPSC survival = enhancers of human iPSC single-cell survival | hiPSC single-cell survival, ATPlite luminescence; 100% = ROCK inhibitor wells, 0% = DMSO | survival enhancement, % at 20 µM | 360,000 compounds, 0.044% hits | AID 602274; in the data active means survival enhancement above about 18%;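 further: cells exposed to compounds for 16 hours before the ATP read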
HKDC1 inh = HKDC1 (human) hexokinase inhibition | inhibition, % at 20 µM | Q2TB90 | 340,000 compounds, 0.16% hits | recombinant HKDC1, G6PDH/diaphorase resazurin coupled fluorescence;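 active means inhibition above about 35% when tested at 20 µM, limit read from the data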;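 further: plate controls were DMSO wells with enzyme for no effect and DMSO wells lacking enzyme for full effect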
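Material: recombinant HKDC1 hexokinase; Amount: HKDC1 at 5 µg/mL; Medium: Tris pH 8.0 buffer with MgCl2, Tween-20, BSA, BME; Schedule: 90 min reaction incubation at room temperature, dark; Technique: coupled resazurin fluorescence, excitation 525 nm, emission 613 nm.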
APOBEC3A inh = inhibitors of human APOBEC3A DNA deaminase; recombinant A3A, FAM/TAMRA ssDNA deamination fluorescence; 330,000 compounds, 0.41% hits; P31941; inhibition, % at 20 µM;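 active means at least 40% inhibition at 20 µM here, with at most 30% in a related deaminase screen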;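 further: plate controls were A3A with DMSO for no effect and wells lacking A3A enzyme for full effect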
Target sequence (P31941 whole entry, looked up): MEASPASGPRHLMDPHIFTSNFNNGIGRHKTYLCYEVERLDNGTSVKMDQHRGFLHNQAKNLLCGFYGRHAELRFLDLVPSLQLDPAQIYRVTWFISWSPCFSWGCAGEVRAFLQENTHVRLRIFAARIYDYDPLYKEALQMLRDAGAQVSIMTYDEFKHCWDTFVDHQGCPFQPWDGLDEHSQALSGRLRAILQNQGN
PfGluPho inh = PfG6PD (Plasmodium falciparum) enzyme inhibition; inhibition, % at 20 µM; 350,000 compounds, 0.78% hits; PfGluPho enzyme, NADPH resazurin-diaphorase fluorescence; AID 504690;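 active means inhibition reaching at least a set limit at 20 µM in the primary screen, cut at about 59% in these data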;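 further: 0% = DMSO wells with substrate and 100% = DMSO wells lacking glucose-6-phosphate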
A3A conf = APOBEC3A (human) deaminase inhibition, confirmed. shares compounds with APOBEC3A inh. recombinant A3A, ssDNA deaminase UDG fluorescence assay. inhibition, % at 20 µM. 1,400 compounds, 63% hits;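 active means inhibition reaching a set limit, 80% of the first screen's cutoff, at 20 µM in any replicate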;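 further: plate controls were DMSO wells with A3A for no effect and wells lacking A3A enzyme for full effect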
UDG ctr A3A = UDG inhibition in APOBEC3A counter-screen; shares compounds with APOBEC3A inh; UDG counterscreen, FAM/TAMRA uracil oligo fluorescence; inhibition, % at 20 µM; 1,000 tested, under 10 active; AID 504714; call rule not given here
Numbers without * were called inactive; nt = not tested or not shown. Shown are actives, neighbours in structure and some others; about 1.4% of the full set was active somewhere.

SMILES	APOBEC3G inh	hiPSC survival	HKDC1 inh	APOBEC3A inh	PfGluPho inh	A3A conf	UDG ctr A3A
CC(Oc1ccc(F)cc1)C(=O)Nc1cccc(S(=O)(=O)N(C)c2ccccc2)c1 (stereo not drawn)	nt	1	nt	nt	25	nt	nt
COc1ccc(C=NCCC2(O)CC(C)N(C)CC2C)cc1 (stereo not drawn)	1	-1	-4	48*	-1	1	nt
CCN1CCN(c2ccc(S(=O)(=O)N3CCOCC3)cc2NC(=O)c2ccccc2OC(F)F)CC1	4	-1	3	15	13	nt	nt
CCOC(=O)c1c(NC(=O)Cn2ccsc2=N)sc(C)c1C	10	-1	4	57*	-13	24	nt
Cc1cccc(C)c1NC(=O)CSc1nnc(NC(=O)c2ccccc2C(=O)O)s1	17	0	-5	64*	-28	17	nt
COc1ccccc1OCCn1ccnc1	-5	-1	-7	-5	-6	nt	nt
Cn1cnc(NCc2ccccc2)c1[N+](=O)[O-]	-3	0	4	44*	5	-4	-2
O=C(c1cc2cc([N+](=O)[O-])ccc2oc1=O)n1cccn1	21	0	2	59*	2	39*	nt
O=C(O)c1ccccc1C(=O)Nc1nccs1	-12	0	2	-2	-1	nt	nt
Fc1ccccc1Sc1ccccc1CNC1=NCCN1	-4	-1	9	63*	16	91*	-1
CC1(C)CC(N2CCCC2)=CC(=[N+]2CCCCCC2)C1	26	-4	-11	62*	-6	68*	0
COc1ccccc1N1C(=N)S/C(=C\c2ccc(-c3ccccc3C(=O)O)o2)C1=O	28	-2	6	44*	-3	32*	-2
CCOC(=O)C1CCN(C(=O)C(C)Sc2nnc3ccccn23)CC1 (stereo not drawn)	-1	0	-4	60*	-16	7	3
CCOC(=O)c1[nH]c2ccc(C)cc2c1NC(=O)CN1CCCCC1	-6	2	-1	-3	-1	nt	nt
COc1ccc(C(=O)NC2CCN(CC(=O)N3CCCCC3)CC2)cc1	4	2	-7	41*	14	6	nt
CC(C)CN1CCN=C1Nc1ccccc1	-5	-1	-7	1	-3	nt	nt
Cc1c2cccn2cc[n+]1C	21	2	-4	42*	2	78*	1
CCCCS(=O)(=O)N1CCN(S(=O)(=O)c2cccs2)CC1	-5	0	-6	-1	8	nt	nt
O=C1NC[C@@H](CCCCN2CCN(CCc3ccccc3)C(=O)C2=O)N(Cc2ccccc2)C1=O	nt	0	nt	nt	nt	nt	nt
CC1CCC/C(=N/NC(=O)c2ccccc2-n2cccc2)C1 (stereo not drawn)	16	-1	-7	53*	-1	13*	-3
Cc1ccc(-c2n[nH]c(=S)n2Cc2ccccc2)cc1	23	4	-5	0	34	nt	nt
Cc1cc(C)nc(/N=C2/NC(=O)CS2)n1	-1	1	-16	64*	14	-4	3
CCN(CC(=O)Nc1cc(Cl)ccc1C)C(=O)c1cc([N+](=O)[O-])ccc1N1CCOCC1	3	1	0	80*	-7	0	nt
CC1CCN(c2[nH]c(=S)c(C#N)c3c2CCCC3)CC1	-6	-1	6	-3	43	nt	nt
CC1(C(=O)NS(=O)(=O)c2ccc(F)cc2F)CCN1C(=O)CCc1ccccc1 (stereo not drawn)	nt	-1	nt	nt	nt	nt	nt
SMILES	APOBEC3G inh	hiPSC survival	HKDC1 inh	APOBEC3A inh	PfGluPho inh	A3A conf	UDG ctr A3A
CCCCNC(=O)C(=O)N/N=C/c1cccc(Br)c1	-4	0	-8	-2	0	nt	nt
CCN1C(=NCCN2CCOCC2)N[C@@H](c2ccccc2)C(C(=O)OC)=C1C	6	2	-6	49*	0	52*	-1
COc1ccc(OC)c(NC(=O)c2cc3c(=O)n4ccccc4nc3n2C)c1	0	-1	-2	3	3	nt	nt
COc1ccc(OCC(=O)Nc2ccc3c(c2)CCC3)cc1	3	0	-5	0	-3	nt	nt
COc1ccc(/C=C(\NC(=O)c2ccccc2)C(=O)OC[C@@H]2CCC[N+]3(C)CCCCC23)cc1OC (stereo partly drawn)	11	1	-5	67*	-1	67*	4
O=C(Nc1ccc(C(=O)N2CCCCC2)cc1)Nc1cccc(Cl)c1	-8	0	3	-5	16	nt	nt
COc1ccc(NC(=O)C2Cc3c(-c4ccc5c(c4)OCO5)ccnc3O2)cc1 (stereo not drawn)	nt	-2	nt	nt	nt	nt	nt
Cc1ccccc1NC(=O)N(C(C)C)C(C)C	-4	0	-7	83*	-1	-2	-2
CCn1nc(NC(C)=O)c2cc3cccc(C)c3nc21	14	0	0	76*	14	65*	-4
CCN1C(=NCCc2c[nH]c3ccccc23)N[C@@H](c2ccccc2)[C@H](C(=O)OC)[C@H]1C	4	0	-6	51*	-4	45*	-2
C[C@H](O)[C@@H]1C(=O)N2CCc3c([nH]c4ccccc34)[C@@H]2C[C@@H]1N(C)C(=O)NC1CCCCC1	nt	-4	nt	nt	-1	nt	nt
CN(C)C(=O)CSc1nc2cc(S(=O)(=O)N3CCOCC3)ccc2o1	23	-3	-8	-1	56	nt	nt
Cc1n(C)c2cc(Cl)ccc2[n+]1Cc1ccccc1	26	0	-10	78*	7	65*	-2
CC(C)c1ccc(N(CC(=O)NN=C2CCN(C)CC2)S(=O)(=O)c2ccccc2)cc1	-4	0	-11	65*	18	3	7
CCn1c(SCC(=O)Nc2ccc3c(c2)c2ccccc2n3CC)nnc1-c1cnccn1	-5	-2	10	0	-1	nt	nt
Cc1ccc(NS(=O)(=O)c2ccc3c(c2)CCN3C(=O)CCC(=O)O)cc1Cl	2	-1	2	2	-27	nt	nt
CCOc1ccc(-c2c(C(=O)N/N=C/c3cccs3)nnn2-c2nonc2N)cc1	-5	0	-7	-3	-4	nt	nt
CCCc1nc(C)cc(N2CCN(c3ccccc3)CC2)n1	-2	1	0	2	-5	nt	nt
O=c1oc(-c2ccccc2)nc2sc3c(c12)CCC3	22	4	-1	56*	9	35*	-3
C=CCN=C1N[C@@H](c2ccccc2)C(C(=O)OC)=C(C)N1CCOC	6	1	-5	51*	0	71*	-4

Bioassay records: PubChem, Sanford-Burnham Center for Chemical Genomics
